Measured values published in ChEMBL document CHEMBL1124084, “Studies on scavengers of active oxygen species. 1. Synthesis and biological activity of 2-O-alkylascorbic acids” (J Med Chem, 1988).
The source made the active and inactive calls. The rule behind the calls is not given here.

Assays:
Rattus norvegicus [1] = species on record: Rattus norvegicus; assay: Antilipid peroxidation was determined; No effect; format: functional
In short: (§1)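 Rat brain lipid peroxidation: brains from male SD rats (12 weeks old), exsanguinated under pentobarbital anaesthesia, homogenized to 5% in phosphate buffer pH 7.4. Homogenate incubated with test drug at 37 °C for 1 h. Lipid peroxide quantified by the thiobarbituric acid method.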

Rattus norvegicus [2] = assay: Effect of AOS scavenger on premeture ventricular complexes PVCs, arrhythmias induced by ischemia-reperfusion in anesthetized rat, duration at 10 mg/kg; format: functional, Cardiac ventricle
Rattus norvegicus [3] = assay: Effect of AOS scavenger on ventricular tachycardia (VT),arrhythmias induced by ischemia-reperfusion in anesthetized rat duration at 10 mg/kg; format: functional, Cardiac ventricle
Rattus norvegicus [4] = assay: Effect of AOS scavenger on ventricular tachycardia (VT), arrhythmias induced by ischemia-reperfusion in anesthetized rat, frequency, times at 10 mg/kg; format: functional, Cardiac ventricle
Rattus norvegicus [5] = assay: Effect of AOS scavenger on ventricular fibrillation (VF), arrhythmias induced by ischemia-reperfusion in anesthetized rat, frequency, times at 10 mg/kg; format: functional, Cardiac ventricle
Rattus norvegicus [6] = assay: Effect of AOS scavenger on ventricular fibrillation (VF),arrhythmias induced by ischemia-reperfusion in anesthetized rat; incidence at 10 mg/kg 7/8; format: functional, Cardiac ventricle
Rattus norvegicus [7] = assay: Effect of AOS scavenger on ventricular tachycardia (VT),arrhythmias induced by ischemia-reperfusion in anesthetized rat, incidence at 10 mg/kg; 8/8; format: functional, Cardiac ventricle
Rattus norvegicus [8] = assay: Effect of AOS scavenger on ventricular fibrillation (VF),arrhythmias induced by ischemia-reperfusion in anesthetized rat, duration at 10 mg/kg; format: functional, Cardiac ventricle
[9] = Reducing activity determined by the use of stable radical alpha,alpha-di-phenyl-beta-picrylhydrazyl (DPPH); set-up: concentration or dose not given beside the values
Rattus norvegicus [10] = species on record: Rattus norvegicus; assay: Antilipid peroxidation was determined; format: functional; in short: as §1
Rattus norvegicus [11] = assay: Effect of AOS scavenger on ventricular tachycardia (VT),arrhythmias induced by ischemia-reperfusion in anesthetized rat, duration at 10 mg/kg; format: functional, Cardiac ventricle
Rattus norvegicus [12] = assay: Effect of AOS scavenger on ventricular tachycardia (VT),arrhythmias induced by ischemia-reperfusion in anesthetized rat, frequency, times at 10 mg/kg; format: functional, Cardiac ventricle
Rattus norvegicus [13] = species on record: Rattus norvegicus; assay: Inhibition of lipid peroxidation was determined with rat brain tissue homogenates; format: functional
In short: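 Brains excised from male SD rats (12 weeks), exsanguinated under pentobarbital anesthesia; 5% homogenate in phosphate buffer pH 7.4 incubated with test drug 1 h at 37 °C; lipid peroxide quantified by thiobarbituric acid method.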

Rattus norvegicus [14] = assay: Effect of AOS scavenger on ventricular fibrillation (VF),arrhythmias induced by ischemia-reperfusion in anesthetized rat, incidence at 10 mg/kg; 4/7; format: functional, Cardiac ventricle
Rattus norvegicus [15] = assay: Effect of AOS scavenger on ventricular tachycardia (VT),arrhythmias induced by ischemia-reperfusion in anesthetized rat, incidence at 10 mg/kg; 6/7; format: functional, Cardiac ventricle
Rattus norvegicus [16] = assay: Effect of AOS scavenger on ventricular fibrillation (VF),arrhythmias induced by ischemia-reperfusion in anesthetized rat, duration at 10 mg/kg
Rattus norvegicus [17] = assay: Effect of AOS scavenger on ventricular fibrillation (VF),arrhythmias induced by ischemia-reperfusion in anesthetized rat, frequency at 10 mg/kg
Rattus norvegicus [18] = species on record: Rattus norvegicus; assay: Antilipid peroxidation was measured at 10e-5 M concentration.; format: functional; in short: as §1
Rattus norvegicus [19] = assay: Effect of AOS scavenger on ventricular fibrillation (VF),arrhythmias induced by ischemia-reperfusion in anesthetized rat, incidence at 10 mg/kg; 3/6; format: functional, Cardiac ventricle
Rattus norvegicus [20] = assay: Effect of AOS scavenger on ventricular tachycardia (VT),arrhythmias induced by ischemia-reperfusion in anesthetized rat, incidence at 10 mg/kg
Rattus norvegicus [21] = assay: Effect of AOS scavenger on ventricular tachycardia (VT), arrhythmias induced by ischemia-reperfusion in anesthetized rat at requency, times 10 mg/kg; format: functional, Cardiac ventricle
Rattus norvegicus [22] = assay: Effect of AOS scavenger on ventricular fibrillation (VF),arrhythmias induced by ischemia-reperfusion in anesthetized rat, incidence at 10 mg/kg; 2/7; format: functional, Cardiac ventricle

| IC50 (Rattus norvegicus [13]) [µM] | SMILES | PVCs (Rattus norvegicus [2]) | Frequency (Rattus norvegicus [4]) | Frequency (Rattus norvegicus [5]) | Duration (Rattus norvegicus [8]) [s] | Reducing activity [9] [%] | Antilipid peroxidation (Rattus norvegicus [10]) [%] | Activity (Rattus norvegicus [2]) [min] | Duration (Rattus norvegicus [11]) [s] | also measured |
| --- | --- | --- | --- | --- | --- | --- | --- | --- | --- | --- |
| – | O=C1C(OCc2ccccc2)=C(O)OC1C(O)CO (configuration not stated) | 26.9 PVCs/min | 3.9 | 2.5 | 79.9 | 93 | – | – | – | Antilipid peroxidation (Rattus norvegicus [1]): inactive; Duration (Rattus norvegicus [3]): <4.9 s; Incidence (Rattus norvegicus [6]): 7 N; Incidence (Rattus norvegicus [7]): 8 N |
| 5.6 | CCCCCCCCCCCCCCCOC1=C(O)OC(C(O)CO)C1=O (configuration not stated) | – | – | – | – | 95.4 | 67.4 | <4.3 | 11.9 | Frequency (Rattus norvegicus [12]): 5; Incidence (Rattus norvegicus [14]): 4 N; Incidence (Rattus norvegicus [15]): 6 N; Duration (Rattus norvegicus [16]): <3 s; Frequency (Rattus norvegicus [17]): <0.9 |
| – | CCCCCCCCCCCCCCCCCCOC1=C(O)C(=O)OC1C(O)CO (configuration not stated) | 3.9 | 2.3 | <0.8 | <1.9 | 94.5 | – | – | <4 | Antilipid peroxidation (Rattus norvegicus [18]): 34.5%; Incidence (Rattus norvegicus [19]): 3 N; Incidence (Rattus norvegicus [20]): 4 N |
| 7.4 | CCCCCCCCCCCCCCOC1=C(O)OC(C(O)CO)C1=O (configuration not stated) | – | – | <0.6 | 10.1 | 95.4 | 54.8 | <3.5 | 12.9 | Frequency (Rattus norvegicus [21]): <2.6; Incidence (Rattus norvegicus [22]): 2 N |
